Reference: ChEMBL document CHEMBL4118256, “Second Generation of Mannich Base-Type Derivatives with in Vivo Activity against Trypanosoma cruzi” (J Med Chem, 2018)
The source made the active and inactive calls. No cut-off for these calls is given here.

How the values were obtained:
[1] = tested on: Trypanosoma cruzi; assay: Antitrypanosomal activity against Trypanosoma cruzi MHOM/Pe/2011/Arequipa DTU 5 trypamastigotes infected in Balb/c mouse assessed as reduction in splenomegaly at 20 mg/kg, po once daily for 5 consecutive days starting from day 10 post infection measured on day 127 post infection relative to control; format: functional, organism-based
[2] = tested on: Mus musculus; assay: (§1) Cardiotoxicity in Balb/c mouse infected with Trypanosoma cruzi MHOM/Pe/2011/Arequipa DTU 5 trypamastigotes assessed as change in ratio of creatine kinase in muscle to brain at 20 mg/kg, po once daily for 5 consecutive days starting from day 10 post infection measured on day 127 post infection by biochemical analysis relative to control; format: toxicity, organism-based; settings: in vivo
Outline: (§2)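 Serum clinical chemistry in Arequipa-infected female BALB/c mice. Oral 20 mg·kg-1 per day for 5 days, started day 10 or day 75 pi. Samples taken at day 16 pi or day 81 pi, and on necropsy day. Markers: CK-MB and LDH (U/L), AST, ALT and alkaline phosphatase (U/L), total bilirubin. Results scored relative to infected untreated controls; uninfected reference n = 15.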

[3] = tested on: Trypanosoma cruzi; assay: Antitrypanosomal activity against Trypanosoma cruzi MHOM/Pe/2011/Arequipa DTU 5 trypamastigotes infected in Balb/c mouse assessed as reduction in Ig-G level in serum at 20 mg/kg, po once daily for 5 consecutive days starting from day 75 post infection measured on day 81 post infection by ELISA; format: functional, organism-based
Outline: (§3)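 Female BALB/c mice (8-10 weeks, 20-25 g), six per group, infected i.p. with 5 x 10^5 Arequipa bloodstream trypomastigotes. Compound was given orally once daily for 5 days from day 10 or day 75 pi, at 20 mg·kg-1 per day in 5 % DMSO/0.5 % HPMC. Anti-T. cruzi IgG in serum was measured by ELISA with Fe-SOD antigen, read as OD 490 nm.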

[4] = tested on: Mus musculus; assay: as §1, with “Nephrotoxicity” for “Cardiotoxicity”, “decrease” for “change”, “urea level” for “ratio of creatine kinase”, “serum” for “muscle to brain”; format: toxicity, organism-based; design: scale not given: the % may be the effect or the level left; settings: in vivo
[5] = tested on: Mus musculus; assay: Toxicity in Balb/c mouse assessed as reduction in body mass at 20 mg/kg, po once daily for 5 consecutive days starting from day 10 post infection relative to control; format: organism-based; design: scale not given: the % may be the effect or the level left; settings: in vivo
[6] = tested on: Trypanosoma cruzi; assay: (§4) Antitrypanosomal activity against Trypanosoma cruzi MHOM/Pe/2011/Arequipa DTU 5 trypamastigotes infected in Balb/c mouse assessed as reduction in parasitaemia level at 20 mg/kg, po once daily for 5 consecutive days starting from day 10 post infection measured on day 23 post infection by Neubauer chamber method relative to control; format: functional; design: scale not given: the % may be the effect or the level left
Outline: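 Six female BALB/c mice per group, infected i.p. with 5 x 10^5 Arequipa bloodstream trypomastigotes in PBS. Oral dosing once daily for 5 days from day 10 pi, 20 mg·kg-1 per day in aqueous 5 % DMSO/0.5 % HPMC, vehicle to controls. Blood trypomastigotes counted in a Neubauer chamber (parasites·mL-1); means ± SD.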

[7] = tested on: Mus musculus; assay: as §1, with “decrease” for “change”, “serum LDH level” for “ratio of creatine kinase in muscle to brain”, “75” for “10”; format: toxicity, organism-based; design: scale not given: the % may be the effect or the level left; settings: in vivo; outline: as §2
[8] = tested on: Trypanosoma cruzi; assay: Antitrypanosomal activity against Trypanosoma cruzi MHOM/Pe/2011/Arequipa DTU 5 trypamastigotes infected in Balb/c mouse assessed as reduction in Ig-G level in serum at 20 mg/kg, po once daily for 5 consecutive days starting from day 10 post infection measured on day 100 post infection by ELISA; format: functional, organism-based; outline: as §3
[9] = tested on: Mus musculus; assay: as §1, with “serum LDH level” for “ratio of creatine kinase in muscle to brain”, “16” for “127”; format: toxicity, organism-based; settings: in vivo; outline: as §2
[10] = tested on: Mus musculus; assay: Toxicity in Balb/c mouse assessed as death at 20 mg/kg, po once daily for 5 consecutive days starting from day 10 post infection; format: organism-based; settings: in vivo
Outline: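 Female BALB/c mice (8-10 weeks, 20-25 g), groups of six, infected i.p. with 5 x 10^5 Arequipa bloodstream trypomastigotes. Dosing was oral, 20 mg·kg-1 per day for 5 days, given as a 2 mg·mL-1 suspension in 5% DMSO/0.5% hydroxypropyl methylcellulose. Treatment started day 10 pi (acute phase) or day 75 pi (chronic phase). Deaths and body-mass loss were monitored during and after treatment.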

[11] = tested on: Trypanosoma cruzi; assay: (§5) Antitrypanosomal activity against Trypanosoma cruzi MHOM/Pe/2011/Arequipa DTU 5 trypamastigotes infected in Balb/c mouse assessed as reduction in parasitaemia reactivation in brain tissue at 20 mg/kg, po pretreated once daily for 5 consecutive days starting from day 10 post infection followed by cyclophosphamide-induced immunosuppression on day 100 post infection every 4 days for a maximum of 3 doses measured on day 127 post infection by PCR method; format: functional; design: scale not given: the % may be the effect or the level left
Outline: (§6)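 Necropsy on day 127 pi after oral treatment and cyclophosphamide immunosuppression. Tissue DNA was amplified by PCR targeting the ~300 bp T. cruzi SOD gene, 200 nM each primer, 30 cycles with 55.5 °C annealing. Products run on 2 % agarose; positive organs counted out of six mice.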

[12] = tested on: Trypanosoma cruzi; assay: as §5, with “stomach” for “brain”; format: functional; design: scale not given: the % may be the effect or the level left
[13] = tested on: Trypanosoma cruzi; assay: (§7) Antitrypanosomal activity against Trypanosoma cruzi MHOM/Pe/2011/Arequipa DTU 5 trypamastigotes infected in Balb/c mouse assessed as reduction in parasitaemia reactivation in heart tissue at 100 mg/kg, po pretreated once daily for 5 consecutive days starting from day 75 post infection followed by cyclophosphamide-induced immunosuppression on day 100 post infection every 4 days for a maximum of 3 doses measured on day 127 post infection by PCR method; format: functional; design: scale not given: the % may be the effect or the level left; outline: as §6
[14] = tested on: Trypanosoma cruzi; assay: as §7, with “bone marrow” for “heart”; format: functional; design: scale not given: the % may be the effect or the level left; outline: as §6
[15] = tested on: Trypanosoma cruzi; assay: as §4, with “at 100” for “at 20”, “measured up to” for “measured on”, “day 50” for “day 23”, “method” for “method relative to control”; format: functional, organism-based
[16] = tested on: Trypanosoma cruzi; assay: as §7, with “lung” for “heart”; format: functional; design: scale not given: the % may be the effect or the level left; outline: as §6
[17] = tested on: Trypanosoma cruzi; assay: as §7, with “esophagus” for “heart”; format: functional; design: scale not given: the % may be the effect or the level left; outline: as §6
[18] = tested on: Mus musculus; assay: (§8) Nephrotoxicity in Balb/c mouse infected with Trypanosoma cruzi MHOM/Pe/2011/Arequipa DTU 5 trypamastigotes assessed as decrease in urea level in serum at 100 mg/kg, po once daily for 5 consecutive days starting from day 75 post infection measured on day 127 post infection by biochemical analysis relative to control; format: toxicity, organism-based; design: scale not given: the % may be the effect or the level left; settings: in vivo
[19] = tested on: Mus musculus; assay: as §8, with “uric acid” for “urea”; format: toxicity, organism-based; design: scale not given: the % may be the effect or the level left; settings: in vivo
[20] = tested on: Mus musculus; assay: as §8, with “Cardiotoxicity” for “Nephrotoxicity”, “change” for “decrease in urea level”, “serum LDH level” for “serum”, “[…],” for “100 mg/kg,”, “81” for “127”; format: toxicity, organism-based; settings: in vivo; outline: as §2
[21] = tested on: Mus musculus; assay: Hepatotoxicity in Balb/c mouse infected with Trypanosoma cruzi MHOM/Pe/2011/Arequipa DTU 5 trypamastigotes assessed as change in alkaline phosphatase level at […], po once daily for 5 consecutive days starting from day 10 post infection measured on day 16 post infection by biochemical analysis relative to control; format: toxicity, organism-based; settings: in vivo; outline: as §2
[22] = tested on: Mus musculus; assay: (§9) Hepatotoxicity in Balb/c mouse infected with Trypanosoma cruzi MHOM/Pe/2011/Arequipa DTU 5 trypamastigotes assessed as increase in ratio of serum AST to GOT level at […], po once daily for 5 consecutive days starting from day 10 post infection measured on day 16 post infection by biochemical analysis relative to control; format: toxicity, organism-based; settings: in vivo
[23] = tested on: Mus musculus; assay: as §9, with “change” for “increase”, “[…]” for “AST”, “GPT” for “GOT”, “127” for “16”; format: toxicity, organism-based; settings: in vivo

With O=C(Cn1ccnc1[N+](=O)[O-])NCc1ccccc1 [BENZNIDAZOLE] as the compound, how does the Activity [1] read?
Its Activity is “Active”.

And the Activity [2]?
The Activity was < 10%.

What about the Activity [3] of the same compound?
The Activity was “inactive”.

What about the Activity [4] of the same compound?
Its Activity is “<= 30%”.

And the Activity [5]?
Its Activity is > 10%.

What about the Activity [6] of the same compound?
The Activity was 70%.

What about the Activity [7] of the same compound?
Its Activity is “<= 20%”.

What about the Activity [8] of the same compound?
Its Activity is “Active”.

And the Activity [9]?
Its Activity is < 10%.

What about the Activity [10] of the same compound?
Its Activity is “Non-Toxic”.

And the Activity [11]?
The Activity was 33%.

What about the Activity [12] of the same compound?
The Activity was 33%.

What does the source list for COc1ccc(C(=O)CCN2CCN(c3ccc(Cl)cc3)CC2)cc1?
Activity [13]: 78%; Activity [14]: 78%; Activity [15]: Active; Activity [16]: 78%; Activity [17]: 78%

For COc1ccc(C(=O)CCN2CCN(c3ccc([N+](=O)[O-])cc3)CC2)cc1, which Activity [18] is on record?
The Activity was “<= 10%”.

What about the Activity [19] of the same compound?
The Activity was “<= 30%”.

And the Activity [20]?
Its Activity is < 10%.

What about the Activity [21] of the same compound?
The Activity was < 10%.

And the Activity [22]?
Its Activity is > 40%.

For COc1ccc(C(=O)CCN2CCN(c3ccc(F)cc3)CC2)cc1, which Activity [23] is on record?
Its Activity is < 10%.
